Experimental data published in ChEMBL document CHEMBL5724801, “EUbOPEN Chemogenomics Library - Multiplex” (2024).
“And” between values parts separate entries of the source, which are not always exact repeats. Identical values can stand only once.

System: Fibroblast
Experiment: Multiplex assay against human fibroblast
Assay type: toxicity, cell-based
Outline: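 Live cells were stained at seeding with Hoechst33342, BioTracker Green Microtubule Cytoskeleton Dye, MitoTracker Red and Annexin V Alexa Fluor 680, then imaged on a CQ1 microscope at 37°C and 5% CO2 after compound addition. CellPathfinder machine-learning gating split cells into Hoechst high-intensity objects or normal cells. Normal cells were split into healthy, pyknosed or fragmented nuclei, and pyknosed cells into mitotic or apoptotic. Tubulin, mitochondrial-mass and membrane-permeability phenotypes are per cents of healthy-nucleus cells.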

[1] = 12 h, 1 µM, compound concentration 1 uM
[2] = 12 h, 10 µM, compound concentration 10 uM
[3] = 24 h, 1 µM, compound concentration 1 uM
[4] = 24 h, 10 µM, compound concentration 10 uM
[5] = 48 h, 1 µM, compound concentration 1 uM
[6] = 48 h, 10 µM, compound concentration 10 uM

Cc1cccc(NC(=O)CN2CCC(c3ccccn3)CC2)c1.Cl.Cl
Population Apoptotic (%) [1]: 47% and 33% | Population Fragmented Nuclei (%) [1]: 16% and 25% | Population Healthy Nuclei (%) [1]: 70% and 55% | Population Hoechst High Intensity Objects (%) [1]: 4% and 6% | Population Membrane Permeable-Phenotype (%) [1]: 0% and 2% | Population Mitochondria Different-Phenotype (%) [1]: 6% and 5% | Population Mitotic Cells (%) [1]: 52% and 66% | Population Normal (%) [1]: 95% and 93% | Population Pyknosed Nuclei (%) [1]: 12% and 19% | Population Tubulin-Different-Phenotype (%) [1]: 34% and 35% | Total Cell Count [1]: 140 and 232 | Population Apoptotic (%) [2]: 59% and 34% | Population Healthy Nuclei (%) [2]: 78% and 30% | Population Hoechst High Intensity Objects (%) [2]: 10% and 2% | Population Membrane Permeable-Phenotype (%) [2]: 1% and 6% | Population Mitochondria Different-Phenotype (%) [2]: 7% and 10% | Population Mitotic Cells (%) [2]: 40% and 65% | Population Normal (%) [2]: 89% and 98% | Population Pyknosed Nuclei (%) [2]: 13% and 23% | Population Tubulin-Different-Phenotype (%) [2]: 36% and 56% | Total Cell Count [2]: 229 and 100 | Population Apoptotic (%) [3]: 50% and 40% | Population Fragmented Nuclei (%) [3]: 18% and 26% | Population Healthy Nuclei (%) [3]: 70% and 53% | Population Hoechst High Intensity Objects (%) [3]: 2% and 4% | Population Membrane Permeable-Phenotype (%) [3]: 0% and 4% | Population Mitochondria Different-Phenotype (%) [3]: 8% and 6% | Population Mitotic Cells (%) [3]: 50% and 59% | Population Normal (%) [3]: 97% and 95% | Population Pyknosed Nuclei (%) [3]: 10% and 19% | Population Tubulin-Different-Phenotype (%) [3]: 25% and 30% | Total Cell Count [3]: 134 and 239 | Population Apoptotic (%) [4]: 64% and 42% | Population Healthy Nuclei (%) [4]: 81% and 34% | Population Hoechst High Intensity Objects (%) [4]: 7% and 0% | Population Membrane Permeable-Phenotype (%) [4]: 0% and 11% | Population Mitochondria Different-Phenotype (%) [4]: 11% | Population Mitotic Cells (%) [4]: 35% and 57% | Population Normal (%) [4]: 92% and 100% | Population Tubulin-Different-Phenotype (%) [4]: 38% and 50% | Total Cell Count [4]: 217 and 105 | Population Apoptotic (%) [5]: 80% and 60% | Population Fragmented Nuclei (%) [5]: 25% and 31% | Population Healthy Nuclei (%) [5]: 63% and 55% | Population Hoechst High Intensity Objects (%) [5]: 3% | Population Membrane Permeable-Phenotype (%) [5]: 1% and 4% | Population Mitochondria Different-Phenotype (%) [5]: 3% | Population Mitotic Cells (%) [5]: 20% and 39% | Population Normal (%) [5]: 96% | Population Pyknosed Nuclei (%) [5]: 11% and 12% | Population Tubulin-Different-Phenotype (%) [5]: 28% and 35% | Total Cell Count [5]: 138 and 229 | Population Apoptotic (%) [6]: 76% and 28% | Population Healthy Nuclei (%) [6]: 75% and 39% | Population Hoechst High Intensity Objects (%) [6]: 7% and 1% | Population Membrane Permeable-Phenotype (%) [6]: 2% | Population Normal (%) [6]: 92% and 98% | Population Pyknosed Nuclei (%) [6]: 7% and 6% | Population Tubulin-Different-Phenotype (%) [6]: 44% and 61% | Total Cell Count [6]: 238 and 109

Cc1ccc(-c2c(C(=O)CF)n(CCCO)c3ncnc(N)c23)cc1
Population Apoptotic (%) [1]: 36% and 12.9% | Population Fragmented Nuclei (%) [1]: 17.65% and 9.49% | Population Healthy Nuclei (%) [1]: 63.97% and 78.26% | Population Hoechst High Intensity Objects (%) [1]: 0% | Population Membrane Permeable-Phenotype (%) [1]: 1.15% and 2.53% | Population Mitochondria Different-Phenotype (%) [1]: 9.2% and 6.06% | Population Mitotic Cells (%) [1]: 64% and 87.1% | Population Normal (%) [1]: 100% | Population Pyknosed Nuclei (%) [1]: 18.38% and 12.25% | Population Tubulin-Different-Phenotype (%) [1]: 13.79% and 12.12% | Total Cell Count [1]: 136 and 253 | Population Apoptotic (%) [2]: 6.98% and 18.18% | Population Fragmented Nuclei (%) [2]: 10.16% and 6% | Population Healthy Nuclei (%) [2]: 66.84% and 77.5% | Population Hoechst High Intensity Objects (%) [2]: 0% | Population Membrane Permeable-Phenotype (%) [2]: 4% and 4.52% | Population Mitochondria Different-Phenotype (%) [2]: 8% and 11.61% | Population Mitotic Cells (%) [2]: 93.02% and 81.82% | Population Normal (%) [2]: 100% | Population Pyknosed Nuclei (%) [2]: 22.99% and 16.5% | Population Tubulin-Different-Phenotype (%) [2]: 19.2% and 29.03% | Total Cell Count [2]: 187 and 200 | Population Apoptotic (%) [3]: 12.12% and 12% | Population Healthy Nuclei (%) [3]: 62.58% and 87.98% | Population Hoechst High Intensity Objects (%) [3]: 0% | Population Membrane Permeable-Phenotype (%) [3]: 6.86% and 1.32% | Population Mitochondria Different-Phenotype (%) [3]: 2.94% and 5.29% | Population Mitotic Cells (%) [3]: 87.88% and 88% | Population Normal (%) [3]: 100% | Population Pyknosed Nuclei (%) [3]: 20.25% and 9.69% | Population Tubulin-Different-Phenotype (%) [3]: 14.71% and 10.57% | Total Cell Count [3]: 163 and 258 | Population Apoptotic (%) [4]: 9.3% and 10% | Population Fragmented Nuclei (%) [4]: 8.8% and 4.95% | Population Healthy Nuclei (%) [4]: 71.3% and 85.15% | Population Hoechst High Intensity Objects (%) [4]: 0% | Population Membrane Permeable-Phenotype (%) [4]: 8.44% and 2.33% | Population Mitochondria Different-Phenotype (%) [4]: 4.55% and 5.81% | Population Mitotic Cells (%) [4]: 90.7% and 90% | Population Normal (%) [4]: 100% | Population Pyknosed Nuclei (%) [4]: 19.91% and 9.9% | Population Tubulin-Different-Phenotype (%) [4]: 23.38% and 29.07% | Total Cell Count [4]: 216 and 202 | Population Apoptotic (%) [5]: 26.67% and 20% | Population Healthy Nuclei (%) [5]: 73.05% and 89.29% | Population Hoechst High Intensity Objects (%) [5]: 0% | Population Membrane Permeable-Phenotype (%) [5]: 1.64% and 1.78% | Population Mitotic Cells (%) [5]: 73.33% and 80% | Population Normal (%) [5]: 100% | Population Pyknosed Nuclei (%) [5]: 8.98% and 7.94% | Population Tubulin-Different-Phenotype (%) [5]: 7.38% and 16.44% | Total Cell Count [5]: 167 and 252 | Population Apoptotic (%) [6]: 9.09% and 27.27% | Population Fragmented Nuclei (%) [6]: 7.76% and 9.13% | Population Healthy Nuclei (%) [6]: 87.21% and 80.29% | Population Hoechst High Intensity Objects (%) [6]: 0% | Population Membrane Permeable-Phenotype (%) [6]: 1.57% and 0.6% | Population Mitochondria Different-Phenotype (%) [6]: 8.9% and 2.4% | Population Mitotic Cells (%) [6]: 90.91% and 72.73% | Population Normal (%) [6]: 100% | Population Pyknosed Nuclei (%) [6]: 5.02% and 10.58% | Population Tubulin-Different-Phenotype (%) [6]: 9.42% and 27.54% | Total Cell Count [6]: 219 and 208
